A selection: hits, their analogues and other compounds. The true share with any hit is near 9.6%.
Lmaj promast: inhibitors of Leishmania major promastigote growth; Leishmania major promastigotes, resazurin fluorescence viability; inhibition, % at 10 µM; hit rate 9% among 200,000; AID 1063; in the data active means inhibition above about 50%;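 further: promastigotes grown with compound for 44 hours at 28 °C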
PMI activator: phosphomannose isomerase (human) activation; hit rate 0.005% among 190,000; P34949; activation factor at 20 µM; purified human PMI, coupled resazurin fluorescence, 20 min; active compounds read high; 1 = vehicle control, 0 substrate-free wells;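 active means activation factor of 2 or more at 20 µM, relative to plate controls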
Target sequence (P34949 whole entry, looked up): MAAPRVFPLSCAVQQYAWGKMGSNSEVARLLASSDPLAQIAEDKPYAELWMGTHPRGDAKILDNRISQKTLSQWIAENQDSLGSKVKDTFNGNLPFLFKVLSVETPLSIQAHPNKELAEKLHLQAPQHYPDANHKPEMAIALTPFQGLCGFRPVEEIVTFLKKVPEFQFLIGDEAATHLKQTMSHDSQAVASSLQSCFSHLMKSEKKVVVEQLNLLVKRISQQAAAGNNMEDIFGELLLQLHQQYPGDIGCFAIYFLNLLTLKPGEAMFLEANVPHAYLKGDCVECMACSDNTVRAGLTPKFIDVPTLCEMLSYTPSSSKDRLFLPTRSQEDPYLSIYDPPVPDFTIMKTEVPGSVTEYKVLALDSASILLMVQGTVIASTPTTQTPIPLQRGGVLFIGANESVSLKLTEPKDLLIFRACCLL
PMI act satM6P: PMI (human) activation, high substrate; coupled PMI enzyme assay, resazurin fluorescence, 20 min; active compounds read high; 1 = untreated enzyme, 0 = substrate-free blank; P34949; activation factor at 20 µM; hit rate 0.34% among 190,000;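 active means activation factor of 2 or more at 20 µM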
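Test system: human phosphomannose isomerase with PGI, G6PDH, diaphorase coupling enzymes; amount: 15 ng/mL PMI; incubation: enzyme reaction with compound 20 min at room temperature; technique: resorufin fluorescence (Ex 544/Em 590 nm) from resazurin via diaphorase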
bCat KO growth: beta-catenin-lacking colon tumor cell growth suppression; viability, % at 10 µM; hit rate 1.5% among 140,000; HCT116 beta-catenin knockout viability, CellTiter-Glo, 60 h; active compounds read low;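 active means viability at or under a set limit, the compound median less 4 SD, cut at about 6% in these data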;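 further: 0% = Hyamine 1622 control at 20 µM and 100% = untreated cell control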
PTEN del growth: PTEN-deleted cell growth suppression; HCT116 PTEN-null viability, CellTiter-Glo, 60 h; active compounds read low; viability, % at 10 µM; hit rate 1.2% among 140,000; AID 827;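 active means viability at or below a set limit, 4 SD under the median of all tested compounds, cut at about 3.7% in these data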;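 further: PTEN knockout HCT116 line with beta catenin targeted HCT116 as companion control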
The depositor's hits bear a star; nt = no result shown.

SMILES	Lmaj promast	PMI activator	PMI act satM6P	bCat KO growth	PTEN del growth
CCOC(=O)C1CCCN(S(=O)(=O)c2ccc(Br)s2)C1 (stereo unspecified)	-4	0.9	1	91	91
Cc1cc(C)c(S(=O)(=O)c2c(C)cccc2C)c(Cl)n1	100*	1	1.1	81	83
Cn1ccnc1C(=O)c1cc(SCC(=O)NCc2ccccc2)nc2ccccc12	13	1.2	1.1	nt	nt
Cc1ccccc1CN1C[C@@H]2C[C@@H](c3cnc(N4CCOCC4)s3)N3CCC[C@@]23C1=O	-8	nt	nt	nt	nt
O=C(CSc1nnc(Cc2cccs2)n1-c1ccccc1)NCc1ccc2c(c1)OCO2	13	0.9	0.9	90	96
COc1ccccc1NC(=O)N1CCC(C(=O)c2ccc(F)cc2)CC1	-3	0.9	1	96	91
COc1ccc(OC/C(O)=C(\C#N)c2nc3ccccc3[nH]2)cc1	-2	1	1	97	84
CN(C)S(=O)(=O)c1ccc2[nH]cc(/C=C/c3nc4ccccc4c(=O)n3-c3ccccc3)c2c1	21	0.9	0.9	45	60
O=C(NCC(c1ccco1)N1CCN(c2ccccc2)CC1)c1ccc2c(c1)OCO2 (stereo unspecified)	23	1	1	nt	nt
CC(C)(C)c1[nH]nc2c1C(C1C=CCCC1)C(C#N)=C(N)O2 (stereo unspecified)	83*	1	1	85	86
Cc1cc(N=Cc2c(O)n(-c3ccc4c(c3)OCO4)c(=O)c3ccccc23)ccn1	14	0.9	1	83	80
O=C(Nc1ccc([N+](=O)[O-])cc1)Nc1ccc(N2CCOCC2)c2nonc12	98*	0.7	0.4	nt	nt
Cc1cccc(NS(=O)(=O)c2ccc3nc(-c4ccccc4)[nH]c3c2)c1C	59*	0.9	1	92	95
CCN(CC)S(=O)(=O)c1cccc(C(=O)NC(C(=O)Nc2nnc(C)s2)C(C)C)c1 (stereo unspecified)	-2	1	0.9	93	93
CCC(C)NCCOc1ccccc1C (stereo unspecified)	18	1	1.1	nt	nt
O=C(Nc1ccc(Cl)c(Cl)c1)N1CCC(N2CCCCC2)CC1	91*	1	1	84	83
Cn1c(-c2ccc(F)cc2)cnc1SCC(=O)N1CCCCC1	-1	1.1	1.1	86	94
COc1ccc(OC)c(-n2c(=S)[nH]c3c(sc(=S)n3-c3ccccc3)c2=O)c1	-14	0.9	0.9	nt	nt
COc1ccc(N2CCN(C(c3ccccc3)c3nnnn3Cc3ccc(F)cc3)CC2)cc1 (stereo unspecified)	66*	0.9	0.8	90	70
COc1ccccc1CNC(=O)CSc1nnc2ccc(-c3cccnc3)nn12	4	1	1	nt	nt
CCCCCCCn1c2c(c(=N)c3c1CCC3)CCCC2	100*	0.9	0.9	nt	nt
CN(C)C(C)(C)C#CCC(c1ccccc1)c1ccccc1	100*	1	1.1	73	86
Cc1cccc(-c2nnc(SCC(=O)N3c4ccccc4CCc4ccccc43)n2C)c1	91*	0.9	1	79	87
CCCN(CCC)CCNC(=O)C1c2ccccc2C(=O)N2CCc3ccccc3C12 (stereo unspecified)	0	1	1	nt	nt
Cc1ccccc1Nc1nc(N)nc(COC(=O)c2cccc(S(=O)(=O)N(C)C)c2)n1	66*	1	1	88	83
SMILES	Lmaj promast	PMI activator	PMI act satM6P	bCat KO growth	PTEN del growth
C(=N\Nc1nc(-c2ccccc2)cs1)/c1cccnc1	91*	0.9	0.9	75	81
O=C1CC(c2ccccc2)CC(O)=C1C=Nc1ccccc1O (stereo unspecified)	49	nt	nt	nt	nt
O=C(CNS(=O)(=O)c1ccc(Br)s1)Nc1ccc2c(c1)OCCO2	-2	1	1.1	99	112
CC(C)(C)NC(=O)c1cccc(NC(=O)CSc2ccc(Cl)cc2)c1	91*	0.8	0.9	85	81
O=C(NCc1cccc(Cl)c1)c1ccc(S(=O)(=O)Nc2cccc(C(F)(F)F)c2)cc1	64*	0.7	0.8	89	88
O=C(Nc1nnc(-c2ccncc2)s1)Nc1ccccc1F	60*	1	1	nt	nt
CC(C)Sc1nc2[nH]ncc2c(=O)[nH]1	-5	0.9	1.1	nt	nt
CCN1CCN(CCCN(Cc2ccco2)C(=S)Nc2ccc(Cl)c(C)c2)CC1	44	1	1	nt	nt
COc1ccc(-c2cnnc(N/N=C/c3ccc(O)cc3)n2)cc1	-1	0.9	1.1	nt	nt
O=C(CN1CCCCCC1)Nc1ccc(S(=O)(=O)N2CCOCC2)cc1	55*	1	1	nt	nt
CN(C)/C=C/C(=C\C(=O)C(F)(F)F)Nc1ccc(C(F)(F)F)cc1	-8	0.9	0.9	nt	nt
COc1ccc([N+](=O)[O-])cc1NC(=O)c1cn(-c2ccc(Cl)cc2)c(=O)c2ccccc12	60*	1.1	1	80	82
COc1ccc(C2=C(c3ccc([N+](=O)[O-])cc3)C(=O)OC2)cc1	-9	1	1	nt	nt
COCc1cc(C)nc(N2CCNCC2)c1C#N	-2	1	1	102	104
Cc1ccc([N+](=O)[O-])cc1-c1ccc(/C=C(\C#N)c2[nH]nc(N)c2C#N)o1	75*	1	0.9	73	65
O=C(C1=C[C@H](c2ccc(C(F)(F)F)cc2)C[C@H](OCCCCO)O1)N1CCN(Cc2ccc3c(c2)OCO3)CC1	95*	0.8	0.9	nt	nt
COc1cc(OC)cc(C(=O)NCCC(=O)NCCc2ccc(OC)c(OC)c2)c1	57*	0.9	1	100	97
Cc1ccc(N2C(=O)CCC2(C(N)=O)c2ccccc2)cc1 (stereo unspecified)	-1	1	1.1	nt	nt
CCC1CC2CC(NC(C)=O)C1C2 (stereo unspecified)	-3	0.9	1	90	101
O=C(CN1CCN(Cc2ccccc2)CC1)Nc1ccc([N+](=O)[O-])cc1C(=O)Nc1ccccc1F	99*	0.8	0.9	29	25
CCOC(=O)c1c(NC(=O)CN2CCN(C)CC2)sc(C(=O)Nc2ccccc2)c1C	99*	0.9	0.9	nt	nt
CC(C)(C)C(=O)/C(=C\c1ccc([N+](=O)[O-])cc1)n1cncn1	100*	1	1	1.4*	1.6*
O=C(CCNc1cccc(Cl)c1)c1ccco1	83*	0.9	1	50	38
O=C(Cn1nnc(-c2ccc(S(=O)(=O)N3CCCC3)cc2)n1)Nc1ccccc1-n1cccc1	95*	1	1	99	99
C#Cc1ccc([C@H]2C=C(C(=O)N3CCOCC3)O[C@@H](OCC)[C@@H]2CCCO)cc1	-11	1	1	nt	nt
SMILES	Lmaj promast	PMI activator	PMI act satM6P	bCat KO growth	PTEN del growth
Cc1ccc(NC(=S)N/N=C2\CCCCC2C)cc1 (stereo unspecified)	-2	1.8	2*	nt	nt
CN(CC1CCOCC1)C(=O)CC1C(=O)NCCN1Cc1ccc(-c2ccccc2)cc1 (stereo unspecified)	-3	1	0.7	nt	nt
Cc1cccc(C)c1NC(=O)COC(=O)CCC(=O)c1cccs1	-7	1.1	1	nt	nt
CCN(C(=O)CSc1nnc(Nc2ccccc2)s1)C1CCS(=O)(=O)C1 (stereo unspecified)	58*	1	1	nt	nt
CCn1nnc(NC(=O)c2ccc([N+](=O)[O-])o2)n1	93*	1	1	nt	nt
C=C1C(C(=O)Nc2cccc(OC)c2)C1C(=O)Nc1cccc(OC)c1 (stereo unspecified)	11	0.9	0.9	nt	nt
CC(=O)OC(COc1ccccc1)Cn1cnc2cc(C)c(C)cc21 (stereo unspecified)	6	1.2	1.1	nt	nt
COc1cc2c(cc1OC)CN(c1nc(CN3CCCC3)nc3sc(C)c(C)c13)CC2	50	1.4	1.1	nt	nt
Cc1ccc(OCCCCn2cnc3ccccc32)cc1	12	1.1	1.1	nt	nt
COc1ccccc1NC(C)C(=O)N/N=C/c1ccccc1OCc1cccc(Br)c1 (stereo unspecified)	16	0.9	0.9	30	29
